Here are results for two compounds from ChEMBL document CHEMBL5257161, “Mycobacterium tuberculosis CitA activity is modulated by cysteine oxidation and pyruvate binding” (RSC Med Chem, 2023).

As usually defined, the IC50 is the midpoint of a concentration-inhibition curve. Read a low IC50 as greater potency.

The experiment addresses T1, Putative citrate synthase 2 (Mycobacterium tuberculosis, UniProt P9WPD3).
T1 sequence (P9WPD3 whole entry): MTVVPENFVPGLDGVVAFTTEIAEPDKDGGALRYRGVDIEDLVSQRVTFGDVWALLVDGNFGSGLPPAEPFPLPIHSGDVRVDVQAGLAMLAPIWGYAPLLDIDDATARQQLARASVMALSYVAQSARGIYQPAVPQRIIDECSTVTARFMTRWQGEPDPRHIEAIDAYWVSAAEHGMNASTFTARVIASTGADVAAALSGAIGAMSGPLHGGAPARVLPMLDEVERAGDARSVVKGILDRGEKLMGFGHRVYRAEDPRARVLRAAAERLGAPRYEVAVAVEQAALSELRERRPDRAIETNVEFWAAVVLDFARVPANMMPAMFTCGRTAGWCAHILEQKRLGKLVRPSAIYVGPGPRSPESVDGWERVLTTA
The experiment is described as follows: Inhibition of Mycobacterium tuberculosis CitA expressed in Escherichia coli cell by UV spectrophotometric based analysis. Summed up:
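Michael acceptor compounds were added directly to the DTNB/OAA/AcCoA reaction with 10 nM CitA in 50 mM Tris pH 8.0 at 25 °C, read at 412 nm. The screen used 20 μM compound. Dose–response data were fitted to the Hill equation for apparent IC50. A control measured how fast the compounds react with reaction components.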

In turn, `C=C1C(=O)OC2(C(=O)Nc3ccccc32)C1c1ccccc1` (configuration not stated) gave an IC50 of 10.9 µM.
With `C=C1CC2(OC1=O)C(=O)Nc1ccc(I)cc12` (configuration not stated), half-maximal inhibition (IC50) required 6.6 µM.
